Calls of active or inactive are those of the source. The rule behind the calls is not given here.
Columns and labels:
RAW264.7 [1] = assay: Anti-inflammatory activity in mouse RAW264.7 cells assessed as inhibition of LPS-induced NO production at 40 uM preincubated for 2 hrs followed by LPS addition measured after 20 hrs by Griess assay relative to control; format: functional
Summary of the method: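 Macrophages (RAW264.7) are pretreated 2 h with compound at 40 μM, then held with or without LPS (1 μg mL–1) for 20 h. Released NO is measured with Griess reagent. Results are means ± SD (n = 3) from at least three independent experiments.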

[2] = Cytotoxicity against mouse RAW264.7 cells assessed as cell viability at 40 uM after 24 hrs by MTT assay relative to control; format: cell-based; conditions: read-out: Activity
RAW264.7 [3] = assay: Anti-inflammatory activity in mouse RAW264.7 cells assessed as inhibition of LPS-induced IL-6 production at 10 to 40 uM preincubated for 2 hrs followed by LPS addition measured after 20 hrs by ELISA; format: functional, cell-based
Summary of the method: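 RAW264.7 cells are pretreated 2 h with compound at 40 or 10 μM, then held with or without LPS (1 μg mL–1) for 20 h. Supernatant IL-6 is quantified by ELISA. Results are means ± SD (n = 3) of at least three independent experiments.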

RAW264.7 [4] = assay: Anti-inflammatory activity in mouse RAW264.7 cells assessed as inhibition of LPS-induced iNOS protein expression measured after 20 hrs by Western blot analysis; format: functional, cell-based
Summary of the method: (§1)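 RAW264.7 cells are treated with graded concentrations of test article, then held with or without LPS (1 μg mL–1) for 20 h. iNOS and COX-2 protein are measured. The NF-κB inhibitor Bay 11-7082 (20 μM) serves as reference. Results are means ± SD (n = 3) of at least three independent experiments.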

RAW264.7 [5] = assay: Anti-inflammatory activity in mouse RAW264.7 cells assessed as inhibition of LPS-induced COX2 protein expression measured after 20 hrs by Western blot analysis; format: functional, cell-based; summary of the method: as §1
[6] = target: Transcription factor p65 (Mus musculus) (UniProt Q04207); assay: Inhibition of LPS-induced NF-kB p65 phosphorylation in mouse RAW264.7 cells at 10 to 30 uM after 30 mins by Western blot analysis; format: cell-based
Summary of the method: (§2)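 RAW264.7 cells are exposed to 10–30 μM test article plus LPS (1 μg mL–1) for 30 min. Total and phosphorylated proteins are probed by western blot: NF-κB p65 and IκB, with Bay 11-7082 (20 μM) as reference, and JNK, ERK1/2 and p38 MAPK. Results are means ± SD (n = 3) from at least three independent experiments.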

[7] = target: Transcription factor p65 (Mus musculus) (UniProt Q04207); assay: Inhibition of LPS-induced NF-kB p65 nuclear tanslocation in mouse RAW264.7 cells at 20 to 30 uM preincubated for 1 hr followed by LPS addition measured after 3 hrs by DAPI staining based immunofluorescence assay; format: cell-based
Summary of the method: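 For p65 nuclear translocation, RAW264.7 cells are pretreated 1 h with test article, then stimulated with LPS (1 μg mL–1) for 3 h before immunofluorescence imaging.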

RAW264.7 [8] = assay: Inhibition of LPS-induced ERK phosphorylation in mouse RAW264.7 cells after 30 mins by Western blot analysis; format: cell-based; summary of the method: as §2
Mus musculus [9] = assay: Anti-inflammatory activity in C57BL6 mouse model of CCl4-induced hepatic fibrosis assessed as reduction in inflammatory cell infiltration in hepatic tissue at 100 to 200 mg/kg, ig administered 2 times per week for 4 weeks by H and E staining based assay; format: functional, organism-based
Summary of the method: (§3)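 Male SPF C57BL6 mice (20 ± 2 g) are acclimatized at least one week at 22 ± 2 °C, 50% humidity, 12 h light/dark, with free food and water. CCl4 induces hepatic fibrosis. Groups are control, model, colchicine 0.1 mg kg–1, and test article at 100 or 200 mg kg–1. Liver sections are scored by light microscopy after H&E and Masson staining.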

Mus musculus [10] = assay: Anti-inflammatory activity in C57BL6 mouse model of CCl4-induced hepatic fibrosis assessed as reduction in blue collagen fibers in hepatic tissue at 100 to 200 mg/kg, ig administered 2 times per week for 4 weeks by masson staining based assay; format: functional, organism-based; summary of the method: as §3
Mus musculus [11] = assay: Anti-inflammatory activity in C57BL6 mouse model of CCl4-induced hepatic fibrosis assessed as reduction in hepatic fibrosis at 100 to 200 mg/kg, ig administered 2 times per week for 4 weeks by H and E staining based assay; format: functional, organism-based; summary of the method: as §3
[12] = Inhibition of LPS-induced IkBalpha phosphorylation in mouse RAW264.7 cells at 10 to 30 uM after 30 mins by Western blot analysis
Mus musculus [13] = assay: Anti-inflammatory activity in C57BL6 mouse model of CCl4-induced hepatic fibrosis assessed as reduction in inflammatory cell infiltration in hepatic tissue at 0.1 mg/kg, ig administered 2 times per week for 4 weeks by H and E staining based assay; format: functional, organism-based
Summary of the method: (§4)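 Male SPF C57BL6 mice (20 ± 2 g), acclimatized for at least one week under controlled temperature, humidity and light cycle. Hepatic fibrosis was induced with CCl4, with control and model groups run alongside. Liver tissue was H&E-stained and examined by light microscopy for inflammatory cell infiltration, hepatocyte degeneration and fibrosis.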

Mus musculus [14] = assay: Anti-inflammatory activity in C57BL6 mouse model of CCl4-induced hepatic fibrosis assessed as reduction in blue collagen fibers in hepatic tissue at 0.1 mg/kg, ig administered 2 times per week for 4 weeks by masson staining based assay; format: functional, organism-based
Summary of the method: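 Male SPF C57BL6 mice (20 ± 2 g), housed at 22 ± 2 °C and 50% humidity with a 12 h light/dark cycle, acclimatized for at least one week. CCl4-induced hepatic fibrosis model, groups compared with untreated control and CCl4 model groups. Liver sections were Masson-stained, and blue collagen fibers were scored by light microscopy.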

Mus musculus [15] = assay: Anti-inflammatory activity in C57BL6 mouse model of CCl4-induced hepatic fibrosis assessed as reduction in hepatic fibrosis at 0.1 mg/kg, ig administered 2 times per week for 4 weeks by H and E staining based assay; format: functional, organism-based; summary of the method: as §4

Chain of Transcription factor p65 (Mus musculus) (Q04207 whole entry): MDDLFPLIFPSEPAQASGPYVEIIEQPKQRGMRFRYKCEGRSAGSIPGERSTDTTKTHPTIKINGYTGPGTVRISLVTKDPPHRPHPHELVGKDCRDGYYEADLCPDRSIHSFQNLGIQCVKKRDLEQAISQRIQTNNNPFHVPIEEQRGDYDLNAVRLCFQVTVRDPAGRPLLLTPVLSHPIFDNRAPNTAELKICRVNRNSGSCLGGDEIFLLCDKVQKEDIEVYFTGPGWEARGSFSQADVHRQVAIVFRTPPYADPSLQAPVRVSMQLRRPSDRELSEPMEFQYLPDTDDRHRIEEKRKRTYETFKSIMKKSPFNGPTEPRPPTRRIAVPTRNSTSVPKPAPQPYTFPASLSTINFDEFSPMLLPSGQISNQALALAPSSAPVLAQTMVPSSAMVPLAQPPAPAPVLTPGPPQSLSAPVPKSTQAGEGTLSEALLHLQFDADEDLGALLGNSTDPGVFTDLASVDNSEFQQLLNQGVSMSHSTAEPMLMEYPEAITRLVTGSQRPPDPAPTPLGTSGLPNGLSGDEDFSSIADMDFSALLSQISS

| Compound | viability at 24 h, 40 µM [2] [%] | inhibition (RAW264.7 [3]) | inhibition (RAW264.7 [1]) | also measured |
| --- | --- | --- | --- | --- |
| CC1(C)[C@@H](O[C@H]2O[C@H](C(=O)O)[C@@H](O)[C@H](O)[C@H]2O)CC[C@]2(C)[C@H]3C(=O)C=C4[C@H]5C[C@@](C)(C(=O)O)CC[C@]5(C)CC[C@@]4(C)[C@]3(C)CC[C@@H]12 | > 96 | Active | – | inhibition at 40 µM (RAW264.7 [1]): > 70%; inhibition (RAW264.7 [4]): Dose-dependent effect; inhibition (RAW264.7 [5]): Dose-dependent effect; inhibition [6]: Active; inhibition [7]: Active; inhibition (RAW264.7 [8]): Dose-dependent effect; Activity (Mus musculus [9]): Active; Activity (Mus musculus [10]): Active; Activity (Mus musculus [11]): Active; inhibition [12]: Active |
| CC1(C)[C@@H](O)CC[C@]2(C)[C@H]3C(=O)C=C4[C@@H]5C[C@@](C)(C(=O)O)CC[C@]5(C)CC[C@@]4(C)[C@]3(C)CC[C@@H]12 [ENOXOLONE] | > 96 | Active | Active | – |
| CC1(C)[C@@H](O[C@H]2O[C@H](C(=O)O)[C@@H](O)[C@H](O)[C@H]2O[C@@H]2O[C@H](C(=O)O)[C@@H](O)[C@H](O)[C@H]2O)CC[C@]2(C)[C@H]3C(=O)C=C4[C@H]5C[C@@](C)(C(=O)O)CC[C@]5(C)CC[C@@]4(C)[C@]3(C)CC[C@@H]12 | > 96 | Active | Active | – |
| CC1(C)[C@@H](O[C@H]2O[C@H](C(=O)O)[C@@H](O)[C@H](O)[C@H]2O)CC[C@]2(C)[C@H]3C(=O)C=C4[C@@H]5C[C@@](C)(C(=O)O)CC[C@]5(C)CC[C@@]4(C)[C@]3(C)CC[C@@H]12 | > 96 | Active | Active | – |
| CC1(C)[C@@H](O[C@H]2O[C@H](C(=O)O)[C@@H](O)[C@H](O)[C@H]2O[C@@H]2O[C@H](C(=O)O)[C@@H](O)[C@H](O)[C@H]2O)CC[C@]2(C)[C@H]3C(=O)C=C4[C@@H]5C[C@@](C)(C(=O)O)CC[C@]5(C)CC[C@@]4(C)[C@]3(C)CC[C@@H]12 [GLYCYRRHIZIN] | > 96 | Active | Active | – |
| COc1cc2c(c(OC)c1OC)-c1ccc(OC)c(=O)cc1[C@@H](NC(C)=O)CC2 | – | – | – | Activity (Mus musculus [13]): Active; Activity (Mus musculus [14]): Active; Activity (Mus musculus [15]): Active |
| CC1(C)[C@@H](O)CC[C@]2(C)[C@H]3C(=O)C=C4[C@H]5C[C@@](C)(C(=O)O)CC[C@]5(C)CC[C@@]4(C)[C@]3(C)CC[C@@H]12 [18alpha-GLYCYRRHETINIC ACID] | > 96 | Active | Active | – |

— ChEMBL document CHEMBL4261539, “18α-Glycyrrhetinic acid monoglucuronide as an anti-inflammatory agent through suppression of the NF-κB and MAPK signaling pathway” (Medchemcomm, 2017)
